Screening results deposited in PubChem by several laboratories.
This excerpt belongs to a sample that is enriched for hits.
Lipid droplet: inhibitors of hepatocyte lipid droplet formation, primary screen, imaging, high-throughput imaging, BODIPY stain. inhibition, % at 6.5 µM. AID 1656, 2009. 0.4% of 240,000 active. AML12 mouse hepatocytes, oleate lipid droplets;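 active means lipid droplet intensity inhibited by at least 50%, with more than 500 cells counted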
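Test system: AML12 mouse liver cells; schedule: overnight exposure; technique: high-content imaging of BODIPY-stained droplets and DAPI nuclei; read-out: % inhibition of corrected integrated BODIPY droplet signal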
T cruzi repl: inhibitors of intracellular T. cruzi growth, primary screen, luminescence, NIH3T3 host cells; inhibition, % (test concentration not listed); 1.4% of 300,000 active; T. cruzi beta-gal in NIH3T3, 90 h; AID 1885, 2009;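 active means mean inhibition across valid replicates above about 55%, limit read from the data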;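 further: signal also drops with host cell toxicity which is not excluded here; 0% = plate median of DMSO wells and 100% = zero luminescence signal; higher percent means less beta-gal luminescence so fewer parasites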
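Test system: β-gal T. cruzi (Tulahuen C4) inside NIH/3T3 cells / Quantity: 5,000 cells/well / Measured by: luminescence from GalScreen with 0.05% NP40, read after 60 min / Medium: DMEM plus 2% FBS / Measure: parasite load inhibition, % / Reagent: Tulahuen C4 trypomastigotes, 5000/well / Schedule: co-culture of at least 90 h after 3 h attachment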
MPTP inh: mitochondrial permeability transition pore inhibitors, primary screen, biochemical, isolated mouse mitochondria, absorbance; Ca2+ swelling absorbance, 30 min; 1.4% of 360,000 active; inhibition, % at 10 µM; AID 602449, 2012;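 active means inhibition of 50% or more, scaled per plate between neutral and stimulator controls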;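 further: 0% = DMSO wells given calcium and 100% = 1 mM EGTA wells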
Lmaj promast: Leishmania major promastigote growth inhibition, primary screen. 9% of 200,000 active. Leishmania major promastigotes, resazurin fluorescence viability. inhibition, % at 10 µM. AID 1063, 2008; in the data active means inhibition above about 50%;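 further: promastigotes grown with compound for 44 hours at 28 °C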
Redox H2O2 prof: compounds producing H2O2 with reducing agent – biochemical, NIH compound library profiling, artefact control for MLSCN library redox annotation, primary screen | DTT-dependent redox cycling H2O2, phenol red/HRP absorbance; 100% = 100 µM peroxide control, 0% = buffer | activation, % at 10 µM | 0.03% of 200,000 active;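 active means activation of at least 50% relative to the plate's high and low controls in the primary single-dose screen; inactive means activation below 50%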;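 further: compound incubated with DTT at 0.8 mM final as the reducing agent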
* = called active by the depositor; . = no result shown.

SMILES	Lipid droplet	T cruzi repl	MPTP inh	Lmaj promast	Redox H2O2 prof
O=C(CSc1cccc[n+]1[O-])c1ccccc1Br	2.5	53.1	-1.6	98.6*	3.1
COc1ccc(NS(=O)(=O)c2ccc(N3CCOCC3)c(NC(=O)c3ccccc3Cl)c2)cc1	-2.4	-10.0	-6.8	97.5*	0.1
O=S(=O)(Nc1nc2ccccc2[nH]1)c1ccc(Cl)cc1	.	9.1	2.1	57.2*	1.5
CC1CCN(S(=O)(=O)c2ccc(NC(=O)Cn3nnc(-c4ccccc4F)n3)cc2)CC1	.	69.1*	16.9	19.8	2.0
O=C(CN1CCCCC1)Nc1ccc(S(=O)(=O)N2CCOCC2)cc1	-8.8	-14.3	-1.4	96.8*	0.2
O=C(CN1C(=O)CCS(=O)(=O)c2ccccc21)Nc1ccc(Cl)cc1	1.1	1.7	1.0	.	.
O=C(c1ccccc1)c1c[nH]c(C(=O)NNc2ccccc2)c1	36.4	57.2*	0.5	89.2*	0.1
COc1ccc(/C=C/C(=O)NC(=S)NNC(=O)c2ccco2)cc1	40.2	-0.6	-3.2	99.1*	0.6
CC1CCC(C(C)C)C(OC(=O)CSc2nc(N)cc(=O)[nH]2)C1 (configuration not stated)	.	-9.3	-2.1	-3.6	2.2
O=C(CN1C(=O)NC2(CCCc3ccccc32)C1=O)Nc1cc(F)ccc1F (configuration not stated)	.	-3.3	1.7	.	.
NNc1nc2ccc(Cl)cc2s1	-3.3	24.7	3.1	6.1	0.1
Cc1ccccc1OCCOC(=O)c1ccc(S(=O)(=O)N2CCCC2)cc1	.	.	-0.4	.	.
O=S(=O)(NCc1ccccc1)c1ccc(-c2cnc(C3CC3)o2)cc1	-0.2	0.4	-0.6	.	.
O=C(C1=C[C@@H](c2ccc3c(c2)OCO3)C[C@@H](OCCCCO)O1)N1CCN(Cc2ccc3c(c2)OCO3)CC1	-40.3	2.9	2.5	23.5	-0.8
COc1ccc(C2=NN(CCC(=O)NCc3ccc4c(c3)OCO4)C(=O)CC2)cc1	-6.2	-3.4	0.1	53.9*	-0.1
COc1c(C)cccc1C(=O)Nc1ccc(N2CCN(S(C)(=O)=O)CC2)cc1	.	-12.9	1.2	-0.8	1.3
Cc1cc(C(C)(C)C)ccc1OCCn1ccnc1	.	10.9	2.0	61.8*	-0.1
Cc1nc2c(C(=O)NCCC(C)C)c[nH]n2c(=O)c1Cl	-4.6	-6.0	-2.8	-7.6	0.4
CCN(CC)CCNc1nc2cc(OC)c(OC)cc2c2nc(-c3ccccc3)nn12	0.0	64.7*	-1.4	100.5*	0.3
Cc1ccc(Oc2ncc(CN3CCOCC3)s2)cc1	.	-12.3	2.8	77.4*	-0.1
COc1cc(C(=O)Nc2ccc(C)cn2)ccc1OCC(=O)N1CCOCC1	.	.	-2.1	.	.
CN(C(=O)C1CCCN(c2ncnc3c2nc2n3CCCCC2)C1)c1cccc(Cl)c1 (configuration not stated)	-36.2	-2.8	0.1	.	.
CC(C)c1ccc(/C=C(\NC(=O)c2ccccc2)C(=O)NCCCN2CCOCC2)cc1	2.4	15.0	0.0	.	.
COC(=O)c1cn(-c2nc3ccccc3s2)nn1	.	.	-0.8	.	.
COc1cccc(/C=N/Nc2nc3ccccc3[nH]2)c1OC	20.2	-6.0	0.9	.	.
SMILES	Lipid droplet	T cruzi repl	MPTP inh	Lmaj promast	Redox H2O2 prof
Cc1ccc(OCCn2ccnc2)c(C)c1	-2.9	-12.0	2.5	.	.
CCCn1c(NC(=O)c2ccc([N+](=O)[O-])o2)nc2ccccc21	.	57.8*	1.7	.	.
O=C(Nc1ccc(S(=O)(=O)Nc2ncccn2)cc1)c1ccccc1NS(=O)(=O)c1ccc(Cl)cc1	-1.0	-3.5	0.1	.	.
COc1ccccc1NNC(=O)c1cccnc1Oc1ccccc1	1.6	-0.2	1.9	.	.
CCOC(=O)c1cnn(-c2cc(C)cc(C)c2)c1N	-5.3	-7.5	-1.0	-1.9	0.2
CC(=O)Nc1ccc(NC(=O)c2c(-c3ccccc3)noc2C)cn1	-8.4	-9.8	-0.6	.	.
COC(=O)c1[nH]c2ccc(F)cc2c1NS(=O)(=O)c1ccc(OC)cc1OC	-23.9	-3.3	0.5	97.0*	3.1
c1ccc(N(c2ccccc2)c2nc(N3CCCC3)nc(-n3ccnc3)n2)cc1	.	57.0*	10.4	98.0*	3.3
Cc1cc(C(=O)CCC(=O)NCc2ccccc2F)c(C)s1	.	19.0	-0.2	.	.
O=C1CSC(c2ccc([N+](=O)[O-])cc2)N1CCN1CCCCC1 (configuration not stated)	4.7	13.7	-0.5	85.9*	-0.9
Cc1ccc(C2CC(=O)C=C(Nc3ccc(Cl)cc3)C2)cc1 (configuration not stated)	-17.0	22.6	3.7	6.5	-0.1
CC(=O)Nc1ccc(Nc2cc(C)nc3c(-c4ccccc4)cnn23)cc1	-0.2	.	2.3	88.7*	0.5
Cc1ccc(CS(=O)Cc2ccc(C(=O)N3CCN(c4ccccc4)CC3)o2)cc1 (configuration not stated)	0.0	55.7*	-2.6	.	.
N#Cc1ccccc1OCC(=O)Nc1nc(-c2ccccn2)cs1	.	.	-0.5	.	.
COc1cc(-c2nc(-c3ccccc3)c(-c3cc([N+](=O)[O-])ccc3C)[nH]2)cc(OC)c1OC	-6.4	57.9*	3.2	100.0*	-0.2
CC(NC(=O)OCc1ccccc1)C(=O)NCC(=O)NC(Cc1ccc(OC(C)(C)C)cc1)C(=O)OC(C)(C)C (configuration not stated)	14.1	13.2	5.7	52.7*	-0.5
Cc1ccc(NC(=O)CSc2nnc3c(n2)[nH]c2ccccc23)cc1	-1.0	0.4	5.3	.	.
O=C(/C=C/c1ccc(S(=O)(=O)N2CCOCC2)cc1)NCc1ccccc1Cl	-2.1	12.6	0.0	79.6*	0.1
O=C(CCS(=O)(=O)c1ccccc1)Nc1nc(-c2cccs2)cs1	7.2	-124.6	-1.2	50.4*	-0.4
O=C1c2cccnc2C(=O)N1Cc1ccc(S(=O)(=O)N2CCOc3ccccc32)cc1	28.7	12.0	-2.2	.	.
COc1ccc(-c2cc(C(=O)O)c3c(C)nn(-c4ccccn4)c3n2)cc1	.	-23.3	.	-6.4	3.5
CCOC(=O)c1c(NC(=O)CSc2nc3cc(Cl)ccc3c(=O)n2Cc2ccco2)sc(C(=O)N(C)C)c1C	-59.6	61.0*	5.0	77.8*	0.0
COC(=O)c1ccc2c(=O)n(-c3ccc(OC)cc3)c(=S)[nH]c2c1	5.5	4.4	0.2	-5.2	9.8
COc1ccc(Nc2nc(N3CCCCC3)nc3ccccc23)c(OC)c1	17.1	57.8*	49.1	97.2*	0.9
Cc1c(Cl)cccc1NC(=S)N1CCC(N(C)CC2CCCO2)CC1 (configuration not stated)	26.3	7.3	1.3	83.5*	-1.5
